Measurements taken from PubChem BioAssay AID493088 (Southern Research Specialized Biocontainment Screening …, 2011).
Calls of active or inactive are those of the source.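 Rule for the calls: active = compounds blocking at least half of the virus-caused cell damage in the dose series; inactive = the rest.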

Test system: HEp-2 RSV Long CPE inhibition, luminescence
Assay: RSV cytopathic effect inhibition, dose response, cell-based, HEp-2, RSV Long, synthesized compounds, set 5 (AID 493088)
Method in brief: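 Compound dosing: 8-point twofold dilution series, 0.39–50 µM final, 0.5% DMSO; test system: RSV Long-infected HEp-2 cells; reagent: RSV Long, MOI 0.45; benchmarks: cell-only and virus-only wells; times: 6-day incubation of infected, compound-treated cells at 37 °C; repeats: triplicates; measured by: luminescence measurement of virus-induced cytopathic effect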

IC50 | Compound
> 50 µM (inactive) | Cc1ncccc1NC(=O)[C@@H]1CCCN1S(=O)(=O)c1cccc2cccnc12
28.4 µM | CCOC(=O)c1ccc2[nH]c3c(c2c1)CN(C)CC3
16.2 µM | CCc1ccccc1NC(=O)[C@@H]1CCCN1S(=O)(=O)c1cccc2cccnc12
> 50 µM (inactive) | CC(=O)c1ccccc1NC(=O)[C@@H]1CCCN1S(=O)(=O)c1cccc2cccnc12
1.71 µM | COCCCNC(=O)c1ccc(Cn2c(=O)c3ccccc3n(Cc3ccc(C)cc3)c2=O)cc1
